Measurements as given in ChEMBL document CHEMBL3860088, “Design, synthesis, and evaluation of novel porcupine inhibitors featuring a fused 3-ring system based on the 'reversed' amide scaffold” (Bioorg Med Chem, 2016).
Active and inactive are the calls of the source. The rule behind the calls is not given here.

How the values were obtained:
[1] = molecular target: T1, Protein-serine O-palmitoleoyltransferase porcupine (Mus musculus, UniProt Q9JJJ7); experiment: Inhibition of porcupine in mouse L Wnt3A cells co-cultured with HEK293 cells after 48 hrs by Super-top flash reporter gene assay; assay type: cell-based
T1 sequence (Q9JJJ7 whole entry): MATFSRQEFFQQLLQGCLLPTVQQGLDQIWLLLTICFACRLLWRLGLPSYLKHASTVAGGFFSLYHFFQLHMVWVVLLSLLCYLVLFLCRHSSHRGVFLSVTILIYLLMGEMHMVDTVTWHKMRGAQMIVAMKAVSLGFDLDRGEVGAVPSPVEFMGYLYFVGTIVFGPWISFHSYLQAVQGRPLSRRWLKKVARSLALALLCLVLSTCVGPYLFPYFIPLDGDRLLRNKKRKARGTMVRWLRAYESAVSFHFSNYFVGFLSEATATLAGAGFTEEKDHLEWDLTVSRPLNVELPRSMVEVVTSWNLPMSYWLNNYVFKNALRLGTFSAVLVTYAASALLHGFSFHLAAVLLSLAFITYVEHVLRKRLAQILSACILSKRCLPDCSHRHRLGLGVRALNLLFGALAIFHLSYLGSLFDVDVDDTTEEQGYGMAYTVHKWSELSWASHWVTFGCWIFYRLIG
In short: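 Readout was luminescence inhibition in a co-culture of Wnt-producing LWnt3A cells with Wnt-responding HEK293 cells. Values are geometric means of at least two runs ± SEM, with a reference inhibitor run as a standard in every assay.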

CYP2C9 = CYP2C9 (Homo sapiens, UniProt P11712); experiment: Inhibition of CYP2C9 in human liver microsomes at 10 uM preincubated for 10 mins followed by NADPH addition measured after 10 mins by LC-MS/MS analysis; assay type: ADME
Chain of CYP2C9 (P11712 whole entry): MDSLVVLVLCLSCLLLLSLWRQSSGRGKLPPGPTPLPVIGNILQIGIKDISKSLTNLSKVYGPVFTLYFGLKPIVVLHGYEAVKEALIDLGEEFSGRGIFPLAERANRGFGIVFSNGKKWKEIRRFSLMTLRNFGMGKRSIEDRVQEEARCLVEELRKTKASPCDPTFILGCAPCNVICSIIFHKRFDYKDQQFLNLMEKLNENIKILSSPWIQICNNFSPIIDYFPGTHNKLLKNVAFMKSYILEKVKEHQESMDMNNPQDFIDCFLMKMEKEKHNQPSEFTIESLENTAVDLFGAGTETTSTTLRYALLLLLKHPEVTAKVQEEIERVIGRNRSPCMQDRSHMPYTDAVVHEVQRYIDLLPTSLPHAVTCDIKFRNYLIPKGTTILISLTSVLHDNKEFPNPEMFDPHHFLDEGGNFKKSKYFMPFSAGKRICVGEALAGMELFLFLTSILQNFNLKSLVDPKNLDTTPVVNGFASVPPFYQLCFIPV

[2] = Effect on Wnt3A level in HEK293T cells transfected with pLibin-WNT3A plasmid at 0.1 uM after 48 hrs by Western blot method; assay type: ADME, cell-based; conditions: human, hek-293t
In short: (§1)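 Cells were HEK293T transfected with pLinbin-Wnt3A plasmid or vehicle control, then exposed to compound (0.1 µM) or left untreated. After 48 h, Western blot was run on both the cell lysate and the culture medium to follow Wnt3A.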

[3] = Intrinsic clearance in mouse liver microsomes at 1 uM preincubated for 10 mins followed by NADPH addition measured for 30 to 60 mins by LC-MS/MS analysis; assay type: ADME; conditions: read-out: CLH
[4] = Intrinsic clearance in rat liver microsomes at 1 uM preincubated for 10 mins followed by NADPH addition measured for 30 to 60 mins by LC-MS/MS analysis; assay type: ADME; conditions: read-out: CLH
[5] = Intrinsic clearance in human liver microsomes at 1 uM preincubated for 10 mins followed by NADPH addition measured for 30 to 60 mins by LC-MS/MS analysis; assay type: ADME; conditions: read-out: CLH
CYP2C19 = CYP2C19 (Homo sapiens, UniProt P33261); experiment: Inhibition of CYP2C19 in human liver microsomes at 10 uM preincubated for 10 mins followed by NADPH addition measured after 10 mins by LC-MS/MS analysis; assay type: ADME
Chain of CYP2C19 (P33261 whole entry): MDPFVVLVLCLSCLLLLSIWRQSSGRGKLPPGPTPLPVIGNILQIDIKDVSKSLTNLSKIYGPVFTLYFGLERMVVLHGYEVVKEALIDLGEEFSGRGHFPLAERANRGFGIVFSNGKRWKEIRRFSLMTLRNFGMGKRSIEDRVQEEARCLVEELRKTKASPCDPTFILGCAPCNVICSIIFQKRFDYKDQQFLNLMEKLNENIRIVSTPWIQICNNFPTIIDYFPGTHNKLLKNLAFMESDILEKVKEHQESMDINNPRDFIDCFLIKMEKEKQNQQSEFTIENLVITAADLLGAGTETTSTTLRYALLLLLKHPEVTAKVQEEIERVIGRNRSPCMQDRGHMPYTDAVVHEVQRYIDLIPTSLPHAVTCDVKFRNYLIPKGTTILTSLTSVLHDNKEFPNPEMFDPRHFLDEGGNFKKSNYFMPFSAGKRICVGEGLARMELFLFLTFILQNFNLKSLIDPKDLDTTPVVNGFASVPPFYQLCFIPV

[6] = Metabolic stability in rat plasma assessed as remaining compound levels at 1 uM after 8 hrs by LC-MS/MS analysis; assay type: ADME, cell-free; conditions: read-out: Stability
CYP1A2 = molecular target: T2, CYP1A2 (Homo sapiens, UniProt P05177); experiment: Inhibition of CYP1A2 in human liver microsomes at 10 uM preincubated for 10 mins followed by NADPH addition measured after 10 mins by LC-MS/MS analysis; assay type: ADME
T2 sequence (P05177 whole entry): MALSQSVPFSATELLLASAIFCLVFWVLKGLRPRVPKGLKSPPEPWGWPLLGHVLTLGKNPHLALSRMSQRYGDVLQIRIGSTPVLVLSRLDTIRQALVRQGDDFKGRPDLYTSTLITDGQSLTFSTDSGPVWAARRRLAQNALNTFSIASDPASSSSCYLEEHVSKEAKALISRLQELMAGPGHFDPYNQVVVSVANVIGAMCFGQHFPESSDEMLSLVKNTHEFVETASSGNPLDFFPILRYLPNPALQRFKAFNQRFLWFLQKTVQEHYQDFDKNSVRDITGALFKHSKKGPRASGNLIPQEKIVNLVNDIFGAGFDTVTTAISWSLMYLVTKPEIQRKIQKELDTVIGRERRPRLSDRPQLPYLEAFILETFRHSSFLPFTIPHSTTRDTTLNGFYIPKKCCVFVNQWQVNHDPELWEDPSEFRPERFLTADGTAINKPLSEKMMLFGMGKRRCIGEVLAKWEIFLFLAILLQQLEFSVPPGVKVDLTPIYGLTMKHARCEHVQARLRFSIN

CYP2D6 = CYP2D6 (Homo sapiens, UniProt P10635); experiment: Inhibition of CYP2D6 in human liver microsomes at 10 uM using dextromethorphan as substrate preincubated for 10 mins followed by NADPH addition measured after 10 mins by LC-MS/MS analysis; assay type: ADME; conditions: probe dextromethorphan
Chain of CYP2D6 (P10635 whole entry): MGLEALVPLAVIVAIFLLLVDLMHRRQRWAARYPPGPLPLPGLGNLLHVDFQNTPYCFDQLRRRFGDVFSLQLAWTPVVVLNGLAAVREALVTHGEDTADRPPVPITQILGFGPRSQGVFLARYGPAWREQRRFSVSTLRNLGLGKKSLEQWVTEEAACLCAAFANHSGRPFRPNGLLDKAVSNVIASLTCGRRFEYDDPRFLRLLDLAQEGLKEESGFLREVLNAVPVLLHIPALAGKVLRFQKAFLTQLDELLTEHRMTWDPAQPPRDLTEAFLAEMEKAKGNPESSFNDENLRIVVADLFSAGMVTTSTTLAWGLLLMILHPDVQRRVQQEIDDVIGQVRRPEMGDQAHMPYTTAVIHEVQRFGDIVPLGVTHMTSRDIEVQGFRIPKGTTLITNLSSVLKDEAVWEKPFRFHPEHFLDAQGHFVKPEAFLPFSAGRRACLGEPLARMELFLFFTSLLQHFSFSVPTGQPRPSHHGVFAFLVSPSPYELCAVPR

[7] = Half life in mouse liver microsomes at 1 uM preincubated for 10 mins followed by NADPH addition measured for 30 to 60 mins by LC-MS/MS analysis; assay type: ADME
CYP3A4 = CYP3A4 (Homo sapiens, UniProt P08684); experiment: Inhibition of CYP3A4 in human liver microsomes at 10 uM using midazolam as substrate preincubated for 10 mins followed by NADPH addition measured after 10 mins by LC-MS/MS analysis; assay type: ADME; conditions: probe midazolam
Chain of CYP3A4 (P08684 whole entry): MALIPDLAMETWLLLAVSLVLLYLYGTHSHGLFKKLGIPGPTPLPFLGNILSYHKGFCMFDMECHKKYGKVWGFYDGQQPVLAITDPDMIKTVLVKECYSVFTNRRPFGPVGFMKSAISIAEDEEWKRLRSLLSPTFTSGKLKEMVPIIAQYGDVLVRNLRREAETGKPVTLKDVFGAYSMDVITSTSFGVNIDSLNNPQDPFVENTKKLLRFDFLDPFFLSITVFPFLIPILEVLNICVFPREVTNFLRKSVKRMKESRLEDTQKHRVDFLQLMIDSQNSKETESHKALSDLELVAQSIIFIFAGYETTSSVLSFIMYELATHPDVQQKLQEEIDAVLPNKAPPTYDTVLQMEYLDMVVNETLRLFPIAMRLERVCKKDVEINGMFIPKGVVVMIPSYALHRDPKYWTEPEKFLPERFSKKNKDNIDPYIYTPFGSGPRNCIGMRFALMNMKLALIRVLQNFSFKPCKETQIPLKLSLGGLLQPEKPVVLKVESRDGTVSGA

[8] = Half life in human liver microsomes at 1 uM preincubated for 10 mins followed by NADPH addition measured for 30 to 60 mins by LC-MS/MS analysis; assay type: ADME
[9] = Chemical stability in simulated gastric fluid assessed as remaining compound levels at 200 uM at 40 degC after 24 hrs by HPLC method; assay type: ADME; conditions: read-out: Stability
In short: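 Test compound held at 200 µM in simulated gastric fluid, 40 °C for 24 h; remaining compound then assessed.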

[10] = Half life in rat liver microsomes at 1 uM preincubated for 10 mins followed by NADPH addition measured for 30 to 60 mins by LC-MS/MS analysis; assay type: ADME
[11] = molecular target: T3, Protein-serine O-palmitoleoyltransferase porcupine (Homo sapiens) (UniProt Q9H237); experiment: Inhibition of porcupine in HEK293T cells transfected with pLibin-WNT3A plasmid assessed as reduction in Wnt3A secretion into cell culture medium at 0.1 uM after 48 hrs by Western blot method; assay type: cell-based; conditions: HEK-293T; in short: as §1
T3 sequence (whole entry): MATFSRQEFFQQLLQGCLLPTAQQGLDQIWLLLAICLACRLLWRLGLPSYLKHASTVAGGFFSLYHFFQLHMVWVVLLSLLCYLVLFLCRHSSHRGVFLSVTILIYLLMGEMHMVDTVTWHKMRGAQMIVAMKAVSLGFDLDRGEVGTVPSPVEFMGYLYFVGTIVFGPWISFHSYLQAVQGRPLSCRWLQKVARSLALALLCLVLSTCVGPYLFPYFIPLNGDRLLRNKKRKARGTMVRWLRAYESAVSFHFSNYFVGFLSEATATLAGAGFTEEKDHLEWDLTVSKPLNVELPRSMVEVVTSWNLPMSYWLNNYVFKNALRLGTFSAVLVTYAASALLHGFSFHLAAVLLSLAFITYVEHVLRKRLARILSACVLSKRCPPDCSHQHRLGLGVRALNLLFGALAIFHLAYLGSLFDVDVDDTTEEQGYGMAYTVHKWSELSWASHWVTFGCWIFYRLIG

[12] = Solubility of the compound in FaSSIF at pH 6.5 at 4 mg/ml by LC-MS/MS analysis; assay type: physicochemical
In short: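 HCl salt suspended at 4 mg/mL in FaSSIF (pH 6.5), shaken 1 h, then equilibrated overnight at room temperature. After centrifugation, supernatant concentration was measured by LC-MS/MS.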

## Cc1cc(-c2ccc(CNC(=O)c3ccc4c(c3)oc3ccccc34)cc2)ccn1
[1]
  IC50: 9.1 nM

## Cc1cc(-c2ccc(CNC(=O)c3ccc4c(c3)[nH]c3ccccc34)cc2)ccn1 [listing 1 of 2 here]
[1]
  IC50: 7.5 nM
CYP2C9
  inhibition at 10 min, 10 µM: -22%
[2]
  Activity: Non-Toxic
[3]
  CLint scaled at 1 µM: 141 mL/min/kg
[4]
  CLint scaled at 1 µM: 7 mL/min/kg
[5]
  CLint scaled at 1 µM: 59 mL/min/kg
CYP2C19
  inhibition at 10 min, 10 µM: 8%
[6]
  remaining at 8 h, 1 µM: 100%
CYP1A2
  inhibition at 10 min, 10 µM: 64%
CYP2D6
  inhibition at 10 min, 10 µM: 9%
[7]
  half-life at 1 µM: 0.717 h
CYP3A4
  inhibition at 10 min, 10 µM: 7%
[8]
  half-life at 1 µM: 0.5 h
[9]
  remaining at 24 h, 200 µM: 100%
[10]
  half-life at 1 µM: 4.62 h

## O=C(NCc1ccc(-c2ccncc2)cc1)c1ccc2c(c1)[nH]c1ccccc12
[1]
  IC50: 18 nM

## Cc1cc(-c2ncc(CNC(=O)c3ccc4c(c3)[nH]c3ccccc34)cc2C)ccn1
[1]
  IC50: 10 nM

## Cc1cc(-c2ncc(CNC(=O)c3ccc4c(c3)[nH]c3ccccc34)cc2F)ccn1 [listing 1 of 2 here]
[1]
  IC50: 0.5 nM
CYP2C9
  inhibition at 10 min, 10 µM: 31%
[2]
  Activity: Non-Toxic
[3]
  CLint scaled at 1 µM: 109 mL/min/kg
[4]
  CLint scaled at 1 µM: 24 mL/min/kg
[5]
  CLint scaled at 1 µM: 57 mL/min/kg
CYP2C19
  inhibition at 10 min, 10 µM: 59%
[6]
  remaining at 8 h, 1 µM: 100%
CYP1A2
  inhibition at 10 min, 10 µM: 73%
CYP2D6
  inhibition at 10 min, 10 µM: 37%
[7]
  half-life at 1 µM: 0.917 h
CYP3A4
  inhibition at 10 min, 10 µM: 69%
[8]
  half-life at 1 µM: 0.517 h
[9]
  remaining at 24 h, 200 µM: 100%
[10]
  half-life at 1 µM: 1.33 h

## Cc1cc(-c2ccc(CNC(=O)c3ccc4c(c3)C(F)(F)c3ccccc3-4)cc2)ccn1
[1]
  IC50: 60 nM

## O=C(NCc1ccc(-n2ccnc2)cc1)c1ccc2c(c1)[nH]c1ccccc12
[1]
  IC50: 314 nM

## Cc1cc(-c2ccc(CNC(=O)c3ccc4c(c3)[nH]c3ccccc34)cn2)ccn1
[1]
  IC50: 6.2 nM

## Cc1cc(-c2ccc(CNC(=O)c3ccc4c(c3)[nH]c3ccccc34)nc2)ccn1
[1]
  IC50: 18 nM

## Cc1cc(-c2ncc(CNC(=O)c3ccc4c(c3)oc3ccccc34)cc2F)ccn1
[1]
  IC50: 3.1 nM

## Cn1nccc1-c1ccc(CNC(=O)c2ccc3c(c2)[nH]c2ccccc23)cc1
[1]
  IC50: 130 nM

## Cc1cn(-c2ccc(CNC(=O)c3ccc4c(c3)[nH]c3ccccc34)cc2)cn1
[1]
  IC50: 119 nM

## Cc1cc(-c2ccc(CNC(=O)c3ccc4c(c3)C(=O)c3ccccc3-4)cc2)ccn1
[1]
  IC50: 85 nM

## Cc1cc(-c2ncc(CNC(=O)c3ccc4c(c3)[nH]c3ccccc34)cc2F)ccn1 [listing 2 of 2 here]
[11]
  inhibition: Active

## N#Cc1ccc2cc(CNC(=O)c3ccc4c(c3)[nH]c3ccccc34)ccc2c1
[1]
  IC50: 13 nM

## Cc1cc(-c2ccc(CNC(=O)c3ccc(-c4ccccc4)cc3)cc2)ccn1
[1]
  IC50: 1 nM

## Cc1cc(-c2ccc(CNC(=O)c3ccc4c(c3)[nH]c3ccccc34)cc2)ccn1.Cl
[12]
  solubility: 0.16 µM

## O=C(NCc1ccc2c(c1)Cc1ccccc1-2)c1ccc(-c2cnccn2)cc1
[1]
  IC50: > 1000 nM

## Cc1cc(-c2ccc(CNC(=O)c3ccc4c(c3)Cc3ccccc3-4)cc2)ccn1
[1]
  IC50: 35 nM

## Cc1cc(-c2ncc(CNC(=O)c3ccc4c(c3)C(=O)c3ccccc3-4)cc2F)ccn1
[1]
  IC50: 44 nM

## O=C(NCc1ccc2c(c1)Cc1ccccc1-2)c1ccc(-c2ccccc2)cc1
[1]
  IC50: > 1000 nM

## Cc1cc(-c2ccc(CNC(=O)c3ccc4c5ccccc5n(C)c4c3)cc2)ccn1
[1]
  IC50: > 1000 nM

## Cc1cc(-c2ncc(CNC(=O)c3ccc4c(c3)[nH]c3ccccc34)cc2F)ccn1.Cl
[12]
  solubility: 1.24 µM

## Cc1cc(-c2ncc(CNC(=O)c3ccc4c(c3)Cc3ccccc3-4)cc2F)ccn1
[1]
  IC50: 9.2 nM

## Cc1cc(-c2ncc(CNC(=O)c3ccc4c(c3)C(F)(F)c3ccccc3-4)cc2F)ccn1
[1]
  IC50: 16 nM

## Cc1cc(-c2ncc(CNC(=O)c3ccc4c5ccccc5n(C)c4c3)cc2F)ccn1
[1]
  IC50: 175 nM

## O=C(NCc1ccc2cnccc2c1)c1ccc2c(c1)[nH]c1ccccc12
[1]
  IC50: 207 nM

## O=C(NCc1ccc2c(c1)oc1ccccc12)c1ccc(-c2cnccn2)cc1
[1]
  IC50: 701 nM

## Cc1cc(-c2ncc(CC(=O)Nc3ccc(-c4cnccn4)cn3)cc2C)ccn1 [WNT-974]
[1]
  IC50: 0.9 nM
[2]
  Activity: Non-Toxic
[3]
  CLint scaled at 1 µM: 22 mL/min/kg
[4]
  CLint scaled at 1 µM: 3 mL/min/kg
[5]
  CLint scaled at 1 µM: 2 mL/min/kg
[11]
  inhibition: Active
[6]
  remaining at 8 h, 1 µM: 100%
[7]
  half-life at 1 µM: 4.62 h
[8]
  half-life at 1 µM: 9.35 h
[9]
  remaining at 24 h, 200 µM: 66%
[10]
  half-life at 1 µM: 12.8 h

## Cc1cc(-c2ccc(CNC(=O)c3ccc4c(c3)[nH]c3ccccc34)cc2)ccn1 [listing 2 of 2 here]
[11]
  inhibition: Active
